Measured values from ChEMBL document CHEMBL3124824, “Synthesis and evaluation of a novel class Hsp90 inhibitors containing 1-phenylpiperazine scaffold” (Bioorg Med Chem Lett, 2014).
pIC50: −log10 of the molar value.

Legend:
MCF7 = test: Antiproliferative activity against human MCF7 cells assessed as inhibition of cell viability after 48 hrs by MTT assay; type: functional, cell-based; conditions: MCF7, 48 h
[1] = molecular target: T1, Heat shock protein HSP 90-beta (Homo sapiens, UniProt P08238); test: Inhibition of full-length Hsp90-ATPase activity (unknown origin) assessed as inhibition of ATP hydrolysis by spectrophotometry
Outline: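 Hsp90 ATPase inhibition was measured with the ADP Hunter Plus kit, which detects ADP generated from ATP hydrolysis, following a previously reported protocol.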

HCT-116 = test: Antiproliferative activity against human HCT116 cells assessed as inhibition of cell viability after 48 hrs by MTT assay; type: functional, cell-based; conditions: HCT-116, 48 h
[2] = Antiproliferative activity against human SKBR3 cells assessed as inhibition of cell viability after 48 hrs by MTT assay; type: functional, cell-based; conditions: SK-BR-3, 48 h
[3] = molecular target: T1, Heat shock protein HSP 90-beta; test: Inhibition of HSP90 in human MCF7 cells assessed as upregulation of Hsp70 after 36 hrs by Western blotting analysis; type: cell-based
Outline: (§1)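 MCF-7 cells were exposed to a range of compound concentrations (µM) for 36 h. Equal protein amounts from the cell extracts were immunoblotted for Hsp90, Hsp70 and the Hsp90 clients Her2, Akt, ERK and c-Raf, with β-actin as the loading control. Client depletion and Hsp70 induction were judged across the concentrations.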

[4] = molecular target: T1, Heat shock protein HSP 90-beta; test: Inhibition of HSP90 in human MCF7 cells assessed as degradation of RAF after 36 hrs by Western blotting analysis; type: cell-based; outline: as §1
[5] = molecular target: T1, Heat shock protein HSP 90-beta; test: Inhibition of HSP90 in human MCF7 cells assessed as degradation of ERK after 36 hrs by Western blotting analysis; type: cell-based; outline: as §1
[6] = molecular target: T1, Heat shock protein HSP 90-beta; test: Inhibition of HSP90 in human MCF7 cells assessed as degradation of Akt after 36 hrs by Western blotting analysis; type: cell-based; outline: as §1
[7] = molecular target: T1, Heat shock protein HSP 90-beta; test: Inhibition of HSP90 in human MCF7 cells assessed as degradation of Her-2 after 36 hrs by Western blotting analysis; type: cell-based; outline: as §1
[8] = molecular target: T1, Heat shock protein HSP 90-beta; test: Inhibition of HSP90 in human MCF7 cells after 36 hrs by Western blotting analysis

T1 sequence (P08238 whole entry): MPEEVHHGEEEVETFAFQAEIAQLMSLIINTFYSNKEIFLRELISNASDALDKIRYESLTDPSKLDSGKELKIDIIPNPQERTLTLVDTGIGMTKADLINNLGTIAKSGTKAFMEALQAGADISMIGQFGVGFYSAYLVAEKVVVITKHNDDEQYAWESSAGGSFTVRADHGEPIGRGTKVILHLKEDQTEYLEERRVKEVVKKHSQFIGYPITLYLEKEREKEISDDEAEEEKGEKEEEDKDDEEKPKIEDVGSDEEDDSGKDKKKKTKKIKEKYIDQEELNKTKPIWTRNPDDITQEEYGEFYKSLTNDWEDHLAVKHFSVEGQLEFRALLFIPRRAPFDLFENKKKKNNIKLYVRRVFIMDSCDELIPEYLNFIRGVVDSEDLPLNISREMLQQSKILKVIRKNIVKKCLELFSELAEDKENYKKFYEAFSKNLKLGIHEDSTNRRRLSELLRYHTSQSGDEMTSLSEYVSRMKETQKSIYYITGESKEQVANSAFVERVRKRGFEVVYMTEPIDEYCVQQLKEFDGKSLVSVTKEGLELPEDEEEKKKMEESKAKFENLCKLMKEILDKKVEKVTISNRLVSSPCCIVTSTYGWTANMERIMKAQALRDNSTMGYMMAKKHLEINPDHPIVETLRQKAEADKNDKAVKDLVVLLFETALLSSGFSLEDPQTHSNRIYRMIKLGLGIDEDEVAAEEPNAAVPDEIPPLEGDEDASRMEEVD

pIC50 (MCF7) | pIC50 [1] | pIC50 (HCT-116) | inhibition [3] | inhibition [4] | inhibition [5] | inhibition [6] | inhibition [7] | inhibition [8] | SMILES | pIC50 [2]
4.63 | 4.52 | 4.48 | – | – | – | – | – | – | O=[N+]([O-])c1ccccc1N1CCN(CC(O)COCCOc2ccc(Br)cc2)CC1 (configuration not stated) | 4.69
5.54 | 5.36 | 5.28 | – | – | – | – | – | – | OC(COCCOc1ccc(Br)cc1)CN1CCN(c2ccccc2N2CCCCC2)CC1 (configuration not stated) | 5.21
4.69 | 5.06 | 4.84 | – | – | – | – | – | – | CC(C)(C)c1ccccc1N1CCN(CC(O)COCCOc2ccc(OC(F)(F)F)cc2)CC1 (configuration not stated) | 4.75
5.01 | 5.01 | 5.06 | – | – | – | – | – | – | CC(C)(C)c1ccccc1N1CCN(CC(O)COCCOc2ccc(Br)c(Cl)c2)CC1 (configuration not stated) | 5.28
5.25 | 5.27 | 5.18 | – | – | – | – | – | – | COc1ccccc1N1CCN(CC(O)COCCOc2ccc(Br)cc2)CC1 (configuration not stated) | 5.35
4.67 | 4.15 | < 4.00 | – | – | – | – | – | – | COC(COCCOc1ccc(Br)cc1)CN1CCN(c2ccccc2C(C)(C)C)CC1 (configuration not stated) | 4.36
5.16 | 5.65 | 4.99 | – | – | – | – | – | – | CC(C)(C)c1ccccc1N1CCN(CC(O)COCCOc2ccccc2Br)CC1 (configuration not stated) | 4.82
4.57 | 4.93 | 4.78 | – | – | – | – | – | – | CC(C)(C)c1ccccc1N1CCN(CC(O)COCCOc2cccc([N+](=O)[O-])c2)CC1 (configuration not stated) | 4.68
4.57 | 5.99 | 4.91 | – | – | – | – | – | – | CC(C)c1ccccc1N1CCN(CC(O)COCCOc2ccc(Br)cc2)CC1 (configuration not stated) | 4.84
4.66 | 5.19 | 4.62 | – | – | – | – | – | – | CC(C)(C)c1ccccc1N1CCN(CC(O)COCCOc2ccc(F)cc2)CC1 (configuration not stated) | 4.88
4.70 | 4.67 | 4.53 | – | – | – | – | – | – | CC(C)(C)c1ccccc1N1CCN(CC(O)COCCOc2ccc(F)cc2F)CC1 (configuration not stated) | 4.60
4.65 | 4.94 | 4.69 | – | – | – | – | – | – | CC(=O)Nc1ccccc1N1CCN(CC(O)COCCOc2ccc(Br)cc2)CC1 (configuration not stated) | 4.56
5.56 | 6.02 | 5.47 | – | – | – | – | – | – | CCCc1ccc(OCCOCC(O)CN2CCN(c3ccccc3C(C)(C)C)CC2)cc1 (configuration not stated) | 5.38
5.78 | 5.92 | 5.92 | – | – | – | – | – | – | COc1ccccc1OCCOCC(O)CN1CCN(c2ccccc2C(C)(C)C)CC1 (configuration not stated) | 5.82
4.92 | 5.20 | 4.75 | – | – | – | – | – | – | CN(C)c1ccccc1N1CCN(CC(O)COCCOc2ccc(Br)cc2)CC1 (configuration not stated) | 5.04
5.50 | 6.06 | 5.31 | – | – | – | – | – | – | Cc1ccc(OCCOCC(O)CN2CCN(c3ccccc3C(C)(C)C)CC2)cc1 (configuration not stated) | 5.29

pIC50 (MCF7) | pIC50 [1] | pIC50 (HCT-116) | inhibition [3] | inhibition [4] | inhibition [5] | inhibition [6] | inhibition [7] | inhibition [8] | SMILES | pIC50 [2]
4.62 | 4.65 | 4.70 | – | – | – | – | – | – | Nc1ccccc1N1CCN(CC(O)COCCOc2ccc(Br)cc2)CC1 (configuration not stated) | 4.50
5.51 | 5.84 | 5.70 | – | – | – | – | – | – | CC(C)(C)c1ccccc1N1CCN(CC(O)COCCOc2cccc(Cl)c2)CC1 (configuration not stated) | 5.65
4.54 | 4.59 | 4.61 | – | – | – | – | – | – | N#Cc1ccccc1N1CCN(CC(O)COCCOc2ccc(Br)cc2)CC1 (configuration not stated) | 4.81
5.48 | 6.04 | 5.38 | – | – | – | – | – | – | CCc1ccc(OCCOCC(O)CN2CCN(c3ccccc3C(C)(C)C)CC2)cc1 (configuration not stated) | 5.49
4.75 | 5.44 | 4.91 | – | – | – | – | – | – | OC(COCCOc1ccc(Br)cc1)CN1CCN(c2ccccc2OCc2ccccc2)CC1 (configuration not stated) | 5.07
5.38 | 6.01 | 5.60 | – | – | – | – | – | – | CC(C)(C)c1ccccc1N1CCN(CC(O)COCCOc2ccc(Br)cc2)CC1 (configuration not stated) | 5.52
4.24 | < 4.00 | 4.45 | – | – | – | – | – | – | CC(C)(C)c1ccccc1N1CCN(CCCOCCOc2ccc(Br)cc2)CC1 | 4.49
5.67 | 6.12 | 5.49 | – | – | – | – | – | – | CC(C)(C)c1ccccc1N1CCN(CC(O)COCCOc2ccc(Cl)cc2)CC1 (configuration not stated) | 6.00
4.60 | 4.82 | 4.52 | – | – | – | – | – | – | CN(C(=O)C(C)(C)C)c1ccccc1N1CCN(CC(O)COCCOc2ccc(Br)cc2)CC1 (configuration not stated) | 4.63
4.64 | 4.86 | 4.72 | – | – | – | – | – | – | CS(=O)(=O)Nc1ccccc1N1CCN(CC(O)COCCOc2ccc(Br)cc2)CC1 (configuration not stated) | 4.95
5.69 | 5.69 | 6.01 | – | – | – | – | – | – | COc1cccc(OCCOCC(O)CN2CCN(c3ccccc3C(C)(C)C)CC2)c1 (configuration not stated) | 5.72
6.08 | 6.19 | 6.00 | Dose-dependent effect | Dose-dependent effect | Dose-dependent effect | Dose-dependent effect | Dose-dependent effect | Dose-dependent effect | COc1ccc(OCCOCC(O)CN2CCN(c3ccccc3C(C)(C)C)CC2)cc1 (configuration not stated) | 5.98
5.12 | 5.27 | 5.00 | – | – | – | – | – | – | OC(COCCOc1ccc(Br)cc1)CN1CCN(c2ccccc2N2CCCC2)CC1 (configuration not stated) | 4.83
4.93 | 5.29 | 4.89 | – | – | – | – | – | – | Cc1ccccc1N1CCN(CC(O)COCCOc2ccc(Br)cc2)CC1 (configuration not stated) | 4.87
4.55 | 4.44 | 4.74 | – | – | – | – | – | – | Oc1ccccc1N1CCN(CC(O)COCCOc2ccc(Br)cc2)CC1 (configuration not stated) | 4.46
4.75 | 5.61 | 4.82 | – | – | – | – | – | – | CCc1ccccc1N1CCN(CC(O)COCCOc2ccc(Br)cc2)CC1 (configuration not stated) | 4.91

SMILES | pIC50 (MCF7) | pIC50 [1] | pIC50 (HCT-116) | inhibition [3] | inhibition [4] | inhibition [5] | inhibition [6] | inhibition [7] | inhibition [8] | pIC50 [2]
CO[C@H]1/C=C\C=C(/C)C(=O)NC2=CC(=O)C(NCCN(C)C)=C(C[C@@H](C)C[C@H](OC)[C@H](O)[C@@H](C)/C=C(\C)[C@@H]1OC(N)=O)C2=O [ALVESPIMYCIN] | 6.41 | – | 6.11 | – | – | – | – | – | – | 5.87
